Reference: ChEMBL document CHEMBL1154855 (Eur J Med Chem, 2010)
Converted amounts (≈) assume the structure as drawn.

Tests used:
[1] = (§1) Cytotoxicity against VSV infected HEL cells by trypan blue exclusion method; format: cell-based; settings: human, HEL cells infected with VSV
Summary of the method: (§2)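 Uninfected confluent cultures were run in parallel with the infected cultures. Medium was replaced by 1 ml maintenance medium with serial compound concentrations; cell controls received no compound. Cultures were incubated at 37 °C. After 2 and 7 days, compound was withdrawn and viability was determined by trypan blue exclusion.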

[2] = (§3) Cytotoxicity against Herpes simplex virus 1 KOS infected HEL cells by trypan blue exclusion method; format: cell-based; settings: human, HEL cells infected with herpes simplex virus 1 KOS; summary of the method: as §2
[3] = test system: Vesicular stomatitis virus; assay: Antiviral activity against VSV infected in HEL cells assessed as protection from virus-induced cytopathogenicity after 1 to 2 days by MTT assay; format: functional, organism-based
Feline coronavirus = assay: Antiviral activity against Feline coronavirus infected in cat CRFK cells assessed as protection from virus-induced cytopathogenicity by MTT assay; format: functional, organism-based; settings: Alphacoronavirus 1, CRFK
[4] = Cytotoxicity against Feline coronavirus infected cat CRFK cells by trypan blue exclusion method; format: cell-based, Felis catus; summary of the method: as §2
[5] = Cytotoxicity against Feline herpesvirus infected cat CRFK cells by trypan blue exclusion method; format: cell-based, Felis catus; summary of the method: as §2
[6] = (§4) Cytotoxicity against Vaccinia virus infected HEL cells by trypan blue exclusion method; format: cell-based; settings: human, HEL cells infected with vaccinia virus; summary of the method: as §2
[7] = (§5) Cytotoxicity against Herpes simplex virus 2 G infected HEL cells by trypan blue exclusion method; format: cell-based; settings: human, HEL cells infected with herpes simplex virus 2 G; summary of the method: as §2
Felid alphaherpesvirus 1 = assay: Antiviral activity against Feline herpesvirus infected in cat CRFK cells assessed as protection from virus-induced cytopathogenicity by MTT assay; format: functional, organism-based; settings: Felid alphaherpesvirus 1, CRFK
HeLa [8] = assay: Cytotoxicity against Human coxsackievirus B4 infected human HeLa cells by trypan blue exclusion method; format: cell-based; settings: hela; summary of the method: as §2
[9] = test system: Respiratory syncytial virus; assay: Antiviral activity against Respiratory syncytial virus infected in human HeLa cells assessed as protection from virus-induced cytopathogenicity after 4 days by MTT assay; format: functional, organism-based; settings: 96 h
HeLa [10] = assay: Cytotoxicity against Respiratory syncytial virus infected human HeLa cells by trypan blue exclusion method; format: cell-based; settings: hela; summary of the method: as §2
Punta Toro virus = assay: Antiviral activity against Punta Toro virus infected in african green monkey Vero cells assessed as protection from virus-induced cytopathogenicity by MTT assay; format: functional, organism-based
HeLa [11] = assay: Cytotoxicity against VSV infected human HeLa cells by trypan blue exclusion method; format: cell-based; settings: hela; summary of the method: as §2
[12] = test system: Vesicular stomatitis virus; assay: Antiviral activity against VSV infected in human HeLa cells assessed as protection from virus-induced cytopathogenicity after 1 to 2 days by MTT assay; format: functional, organism-based
Vero [13] = assay: Cytotoxicity against PIV 3 infected african green monkey Vero cells by trypan blue exclusion method; format: cell-based; settings: chlorocebus sabaeus, vero; summary of the method: as §2
Vero [14] = assay: Cytotoxicity against Reovirus 1 infected african green monkey Vero cells by trypan blue exclusion method; format: cell-based; settings: chlorocebus sabaeus, vero; summary of the method: as §2
[15] = test system: Mammalian orthoreovirus 1; assay: Antiviral activity against Reovirus 1 infected in african green monkey Vero cells assessed as protection from virus-induced cytopathogenicity after 6 to 7 days by MTT assay; format: functional, organism-based; settings: Mammalian orthoreovirus 1, Vero
Vero [16] = assay: Cytotoxicity against Sindbis virus infected african green monkey Vero cells by trypan blue exclusion method; format: cell-based; settings: chlorocebus sabaeus, vero; summary of the method: as §2
Coxsackievirus B4 [17] = assay: Antiviral activity against Human coxsackievirus B4 infected in african green monkey Vero cells assessed as protection from virus-induced cytopathogenicity after 2 days by MTT assay; format: functional, organism-based; settings: Enterovirus B, 48 h
Human respirovirus 3 = assay: Antiviral activity against PIV 3 infected in african green monkey Vero cells assessed as protection from virus-induced cytopathogenicity after 6 to 7 days by MTT assay; format: functional, organism-based; settings: Human respirovirus 3, Vero
Vero [18] = assay: Cytotoxicity against Human coxsackievirus B4 infected african green monkey Vero cells by trypan blue exclusion method; format: cell-based; settings: chlorocebus sabaeus, vero; summary of the method: as §2
Sindbis virus = assay: Antiviral activity against Sindbis virus infected in african green monkey Vero cells assessed as protection from virus-induced cytopathogenicity after 2 to 3 days by MTT assay; format: functional, organism-based
Vero [19] = assay: Cytotoxicity against Punta Toro virus infected african green monkey Vero cells by trypan blue exclusion method; format: cell-based; settings: chlorocebus sabaeus, vero; summary of the method: as §2
[20] = test system: Human immunodeficiency virus 2; assay: Antiviral activity against HIV2 ROD infected in human MT4 cells assessed as protection from virus-induced cytopathogenicity after 5 days by MTT assay; format: functional, organism-based; settings: Human immunodeficiency virus 2, ISOLATE ROD, MT4, 120 h
Summary of the method: (§6)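 MT-4 cells at 3 × 10^4 per well were infected with HIV (IIIB or ROD) at 50% cell culture infective doses. Graded compound concentrations were added immediately after infection. Plates were incubated for 5 days at 37 °C and viable cells were counted by MTT.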

HEL [21] = assay: as §1; format: cell-based; settings: human, hel; summary of the method: as §2
[22] = Cytotoxicity against HIV2 ROD infected human MT4 cells by MTT assay; format: cell-based; settings: MT4 cells infected with HIV-2 ROD
Summary of the method: (§7)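 MT-4 cells (3 × 10^4 per well) were cultured in microdilution trays with various concentrations of compound, then incubated 5 days at 37 °C, and viable cell number was read by MTT.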

HEL [23] = assay: as §3; format: cell-based; settings: human, hel; summary of the method: as §2
Proteus mirabilis = assay: Antibacterial activity against Proteus mirabilis after 24 hrs by broth microdilution method; format: functional
Summary of the method: (§8)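 Clinical isolates. Each dilution received 100 μl of 0.5 McFarland fresh culture. Solvent (DMSO), growth and standard controls were included. Tubes were incubated at 37 °C for 24 h. MIC is the highest dilution showing no turbidity. Tests were run in triplicate, with at least two repetitions.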

Human alphaherpesvirus 1 [24] = assay: Antiviral activity against acyclovir-sensitive Herpes simplex virus 1 KOS infected in HEL cells assessed as protection from virus-induced cytopathogenicity after 2 to 3 days by MTT assay; format: functional, organism-based; settings: Human alphaherpesvirus 1, KOS
Coxsackievirus B4 [25] = assay: Antiviral activity against Human coxsackievirus B4 infected in human HeLa cells assessed as protection from virus-induced cytopathogenicity after 2 days by MTT assay; format: functional, organism-based; settings: Enterovirus B, 48 h
HEL [26] = assay: Cytotoxicity against acyclovir-sensitive Herpes simplex virus 1 KOS infected HEL cells by trypan blue exclusion method; format: cell-based; settings: human; summary of the method: as §2
MDCK [27] = assay: Cytotoxicity against Influenza A virus subtype H3N2 infected MDCK cells by trypan blue exclusion method; format: cell-based, Canis lupus familiaris; settings: dog
[28] = Cytotoxicity against HIV1 3B-infected human MT4 cells by MTT assay; format: cell-based; settings: MT4 cells infected with HIV-1 3B; summary of the method: as §7
[29] = test system: Human immunodeficiency virus 1; assay: Antiviral activity against HIV1 3B-infected in human MT4 cells assessed as protection from virus-induced cytopathogenicity after 5 days by MTT assay; format: functional, organism-based; settings: Human immunodeficiency virus 1, 3B, MT4, 120 h; summary of the method: as §6
Influenza A virus [30] = assay: Antiviral activity against Influenza A virus H1N1 infected in MDCK cells assessed as protection from virus-induced cytopathogenicity after 6 to 7 days by MTT assay; format: functional, organism-based
MDCK [31] = assay: Cytotoxicity against Influenza B virus infected MDCK cells by trypan blue exclusion method; format: cell-based, Canis lupus familiaris; settings: dog
Influenza B virus = assay: Antiviral activity against Influenza B virus infected in MDCK cells assessed as protection from virus-induced cytopathogenicity after 6 to 7 days by MTT assay; format: functional, organism-based
Influenza A virus [32] = assay: Antiviral activity against Influenza A virus H3N2 infected in MDCK cells assessed as protection from virus-induced cytopathogenicity after 6 to 7 days by MTT assay; format: functional, organism-based
Human alphaherpesvirus 2 = assay: Antiviral activity against Herpes simplex virus 2 G infected in HEL cells assessed as protection from virus-induced cytopathogenicity after 2 to 3 days by MTT assay; format: functional, organism-based; settings: Human alphaherpesvirus 2, strain G
MDCK [33] = assay: Cytotoxicity against Influenza A virus subtype H1N1 infected MDCK cells by trypan blue exclusion method; format: cell-based, Canis lupus familiaris; settings: dog
HEL [34] = assay: as §4; format: cell-based; settings: human, hel; summary of the method: as §2
Human alphaherpesvirus 1 [35] = assay: Antiviral activity against Herpes simplex virus 1 KOS infected in HEL cells assessed as protection from virus-induced cytopathogenicity after 2 to 3 days by MTT assay; format: functional, organism-based; settings: Human alphaherpesvirus 1, KOS
HEL [36] = assay: as §5; format: cell-based; settings: human, hel; summary of the method: as §2
Klebsiella pneumoniae = assay: Antibacterial activity against Klebsiella pneumoniae after 24 hrs by broth microdilution method; format: functional; summary of the method: as §8
Streptococcus viridans = assay: Antibacterial activity against Streptococcus viridans after 24 hrs by broth microdilution method; format: functional; summary of the method: as §8
Escherichia coli = assay: Antibacterial activity against Escherichia coli after 24 hrs by broth microdilution method; format: functional; summary of the method: as §8
[37] = Proteus mirabilis, 24 h, read-out: MIC

Nc1nc2c(ncn2COC(CO)CO)c(=O)[nH]1 [GANCICLOVIR]
CC50 [1]: > 100000 nM
CC50 [2]: > 100000 nM
EC50 [3]: > 100000 nM
EC50 (Feline coronavirus): > 100000 nM
CC50 ([4]; CRFK cells infected with feline coronavirus): > 100000 nM
CC50 ([5]; CRFK cells infected with feline herpesvirus): > 100000 nM
CC50 [6]: > 100000 nM
CC50 [7]: > 100000 nM
EC50 (Felid alphaherpesvirus 1): 2600 nM

Nc1ncnc2c1ncn2C[C@H](O)CO [(S)-DHPA]
CC50 (HeLa [8]): > 250000 nM
EC50 [9]: 146000 nM
CC50 (HeLa [10]): > 250000 nM
EC50 (Punta Toro virus): > 250000 nM
CC50 (HeLa [11]): > 250000 nM
EC50 [12]: 146000 nM
CC50 (Vero [13]): > 250000 nM
CC50 (Vero [14]): > 250000 nM
EC50 [15]: > 250000 nM
CC50 (Vero [16]): > 250000 nM
EC50 (Coxsackievirus B4 [17]): > 250000 nM
EC50 (Human respirovirus 3): > 250000 nM
CC50 (Vero [18]): > 250000 nM
EC50 (Sindbis virus): > 250000 nM
CC50 (Vero [19]): > 250000 nM

COc1cc(/C=C/C(=O)C(CCOC(=O)CCC(NC(=O)c2ccc(NCc3cnc4nc(N)[nH]c(=O)c4n3)cc2)C(=O)O)C(=O)/C=C/c2ccc(O)c(OC)c2)ccc1O (stereo unspecified)
IC50 [20]: 65 nM
CC50 (HeLa [8]): > 11 nM
CC50 (HEL [21]): > 11 nM
CC50 [22]: > 65 nM
CC50 (HEL [23]): > 11 nM
MIC (Proteus mirabilis; [37]): 0.09 µM (≈ 0.0752 µg/mL)
EC50 [9]: > 11 nM
EC50 (Human alphaherpesvirus 1 [24]): > 11 nM
EC50 (Coxsackievirus B4 [25]): > 11 nM
CC50 (HEL [26]): > 11 nM
CC50 (MDCK [27]): > 11 nM
CC50 (HeLa [10]): > 11 nM
EC50 [3]: > 11 nM
EC50 (Punta Toro virus): > 11 nM
CC50 (HeLa [11]): > 11 nM
EC50 [12]: > 11 nM
CC50 [28]: > 63 nM
EC50 (Feline coronavirus): > 11 nM
IC50 [29]: 63 nM
EC50 (Influenza A virus [30]): > 11 nM
CC50 ([4]; crfk): > 11 nM
CC50 (Vero [13]): > 11 nM
CC50 (MDCK [31]): > 11 nM
EC50 (Influenza B virus): > 11 nM
CC50 (Vero [14]): > 11 nM
EC50 [15]: > 11 nM
EC50 (Influenza A virus [32]): > 11 nM
CC50 (Vero [16]): > 11 nM
EC50 (Coxsackievirus B4 [17]): > 11 nM
EC50 (Human alphaherpesvirus 2): > 11 nM
CC50 ([5]; crfk): > 11 nM
EC50 (Human respirovirus 3): > 11 nM
CC50 (MDCK [33]): > 11 nM
CC50 (HEL [34]): > 11 nM
CC50 (Vero [18]): > 11 nM
EC50 (Sindbis virus): > 11 nM
EC50 (Human alphaherpesvirus 1 [35]): > 11 nM
CC50 (HEL [36]): > 11 nM
EC50 (Felid alphaherpesvirus 1): > 11 nM

GENTAMICIN SULFATE
MIC (Klebsiella pneumoniae): > 1.73 µM
MIC (Proteus mirabilis): > 1.73 µM
MIC (Streptococcus viridans): > 1.73 µM
MIC (Escherichia coli): > 1.73 µM

CC1(C)S[C@@H]2[C@H](NC(=O)[C@H](N)c3ccccc3)C(=O)N2[C@H]1C(=O)O [AMPICILLIN TRIHYDRATE]
MIC (Klebsiella pneumoniae; Klebsiella pneumoniae, 24 h, read-out: MIC): 0.6 µM
MIC (Proteus mirabilis; [37]): 1.23 µM
MIC (Streptococcus viridans; Streptococcus viridans, 24 h, read-out: MIC): > 2.47 µM
MIC (Escherichia coli; Escherichia coli, 24 h, read-out: MIC): 1.23 µM
